A selection: hits, their analogues and other compounds. The true share with any hit is near 4.8%.
NR3A LBD binder – binders of NR3A ligand-binding domain, primary screen, biophysical, differential scanning fluorimetry, uHTS; NR3A LBD differential scanning fluorimetry, Tm shift; 0% = protein alone, 100% = glycine-bound protein; Tm shift relative to glycine control, % at 25 µM; 340,000 tested, 2.5% active; AID 1259313, 2017;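 active = melting temperature shift of at least 10% of the positive control shift, at one fixed dose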
UCH37 inh – inhibitors of human UCH37 deubiquitinase, primary screen, biochemical, Ub-AMC cleavage, fluorescence. Ubiquitin carboxyl-terminal hydrolase isozyme L5 (Homo sapiens), Q9Y5K5. purified proteasome/UCH37. inhibition, % (no concentration beside the values). 330,000 tested, 0.33% active;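 active = mean inhibition over replicate wells above about 20%, limit read from the data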;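 also: 0% = compound-free wells with enzyme and 100% = wells lacking proteasome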
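System: Proteasome-associated human UCH37 deubiquitinase; Input: 0.15 nM proteasome in added enzyme buffer; Also added: Ub-AMC substrate from 1 µM stock; Incubation: 30 min compound-proteasome preincubation then 25 min substrate reaction, room temperature; Detection: fluorescence, ex 355 nm, em 460 nm; Read-out: % inhibition of Ub-AMC cleavage fluorescence; Benchmarks: no-proteasome and no-compound wells.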
pPAFAH FP inh – pPAFAH enzyme inhibitors, primary screen, biochemical, fluorescence polarization, human; 330,000 tested, 1.5% active; inhibition, % at 3.39 µM; recombinant pPAFAH, FP-rhodamine probe fluorescence polarization; AID 463082, 2010; Platelet-activating factor acetylhydrolase (Homo sapiens), Q13093;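 active = inhibition above the mean inhibition across the screen plus 3 SD, cut at about 25% in these data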;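 also: inhibitors block binding of the rhodamine activity-based probe so polarization drops; 0% = enzyme with DMSO and 100% = wells lacking pPAFAH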
PAFAH1B3 FP inh – PAFAH1B3 enzyme inhibitors, primary screen, biochemical, fluorescence polarization, human; 340,000 tested, 0.28% active; AID 492972, 2010; inhibition, % at 3.39 µM; recombinant PAFAH1B3, FP-rhodamine probe;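 active = inhibition above the screen-wide average of all tested compounds plus 3 SD, cut at about 25% in these data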;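 also: 0% = enzyme with DMSO only and 100% = wells lacking PAFAH1B3 protein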
Target sequence (Q15102 whole entry, looked up): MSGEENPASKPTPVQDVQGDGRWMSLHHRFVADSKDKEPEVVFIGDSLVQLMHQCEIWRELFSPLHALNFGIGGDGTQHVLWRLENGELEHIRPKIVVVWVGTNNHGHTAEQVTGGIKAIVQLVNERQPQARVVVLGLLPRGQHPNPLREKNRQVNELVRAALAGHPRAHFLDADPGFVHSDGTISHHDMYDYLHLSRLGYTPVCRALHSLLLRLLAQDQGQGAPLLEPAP
PAFAH1B2 inh – PAFAH1B2 enzyme inhibitors, primary screen, biochemical, fluorescence polarization, human; AID 492953, 2010; Platelet-activating factor acetylhydrolase IB subunit alpha2 (Homo sapiens), P68402; recombinant PAFAH1B2, FP-rhodamine activity probe; 340,000 tested, 1.2% active; inhibition, % at 3.39 µM;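 active = inhibition above the mean of all tested compounds plus 3 SD, cut at about 24% in these data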;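 also: 0% = enzyme with DMSO and 100% = wells lacking PAFAH1B2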
Target sequence (P68402 whole entry, looked up): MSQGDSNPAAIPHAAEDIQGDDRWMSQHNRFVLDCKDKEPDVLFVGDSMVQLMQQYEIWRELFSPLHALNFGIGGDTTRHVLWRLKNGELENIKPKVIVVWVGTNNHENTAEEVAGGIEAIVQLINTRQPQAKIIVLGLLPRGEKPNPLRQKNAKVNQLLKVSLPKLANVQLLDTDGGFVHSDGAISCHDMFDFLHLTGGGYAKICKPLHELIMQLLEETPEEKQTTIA
PAFAH2 FP inh – PAFAH2 enzyme inhibitors, primary screen, biochemical, fluorescence polarization, human; inhibition, % at 3.39 µM; recombinant PAFAH2, FP-rhodamine activity probe; Platelet-activating factor acetylhydrolase 2, cytoplasmic (Homo sapiens), Q99487; 340,000 tested, 0.99% active;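 active = inhibition above the mean over all tested compounds plus 3 SD, cut at about 30% in these data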;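 also: inhibitors block probe labeling of enzyme so polarization drops; 0% = enzyme with DMSO and 100% = wells lacking PAFAH2 protein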
Numbers without * were called inactive; x = no result shown.

SMILES | NR3A LBD binder | UCH37 inh | pPAFAH FP inh | PAFAH1B3 FP inh | PAFAH1B2 inh | PAFAH2 FP inh
O=C(Nc1ccc(Cl)cc1)c1cccs1 | 2 | 2 | 6 | 4 | 3 | -5
Cn1c(Oc2ccc(Cl)cc2)c(C=O)c2ccccc21 | 15* | -2 | 3 | -7 | 5 | 2
N#CC1=C(N)NC(SCc2ccccc2)=C(C#N)C12CCCC2 | 4 | 21* | 4 | 2 | 9 | -4
O=C(CNc1cccc2ccccc12)N/N=C/C(Br)=C/c1ccccc1 | 16* | x | 6 | 18 | 8 | -5
CCN1CCCCC(=NO)C(=NO)CCCC1 | x | 0 | x | x | x | x
COC(=O)NN=C/C=C/c1ccc2c(c1)OCO2 | x | 1 | x | x | x | x
O=[N+]([O-])c1cc(C=NN2CCN(Cc3ccccc3)CC2)ccc1Cl | x | 4 | x | x | x | x
CCN(CC(=O)NCc1ccc(F)cc1)CC(=O)Nc1ccc(Br)cc1F | 0 | 2 | -7 | 5 | 8 | 6
O=C(N/N=C/c1ccc2c(c1)OCO2)c1ccc(NC(=O)c2ccccc2Cl)cc1 | 22* | x | -8 | -6 | 2 | -8
O=C(CN1c2ccccc2Sc2ccccc21)N/N=C/c1ccc([N+](=O)[O-])cc1 | 32* | x | 14 | 10 | 1 | 0
COc1ccc(OC)c(NC(=O)CSc2nnc(CNC(=O)COc3ccc(Cl)cc3)o2)c1 | 5 | 1 | 1 | -2 | 28* | -1
CC(=O)c1cccc(NC(=O)c2cccc(NC(=O)c3ccco3)c2)c1 | -7 | 4 | 6 | 14 | 4 | -1
CCCCOc1ccc(C(=O)OCC(=O)NC2CCCC2)cc1 | -1 | 4 | 25* | 1 | 2 | 85*
O=C(NN=Cc1ccc[nH]1)c1cc(-c2cccs2)nc2ccccc12 | x | -5 | x | x | x | x
COc1ccc(C=NNC(=O)/C(=C/c2ccccc2)CCO)cc1 | x | 3 | x | x | x | x
Oc1ccc(C[C@H]2CNC(=S)N2CC2CCCN2C[C@H](Cc2ccc(O)cc2)N2C[C@H](Cc3ccccc3)N(CC3CCCCC3)C2=S)cc1 (some centres undefined) | 33* | x | x | -2 | -7 | -24
O=C(CCCn1c(=O)c2cccn2c2cccnc21)NCc1cccc(Br)c1 | 1 | -15 | 0 | 6 | 2 | 7
CCCCC[n+]1ccn(C2=C([O-])c3ccccc3C(=O)/C2=N\S(=O)(=O)c2ccc(Br)cc2)c1 | -5 | 7 | -1 | 6 | 7 | 4
O=[N+]([O-])c1ccc2[nH]cc(S(=O)(=O)N3CCN(c4cccc(Cl)c4)CC3)c2c1 | 27* | 5 | 9 | -1 | 1 | 2
C[C@@H]1CN([C@H](C)CO)C(=O)c2cc(NC(=O)Nc3ccc(C(F)(F)F)cc3)ccc2O[C@H]1CN(C)S(=O)(=O)c1ccc(Cl)cc1 | 19* | 0 | -39 | -101 | -47 | -42
O=C1NC(=Nc2ccccc2)S/C1=C\c1ccccc1 | -2 | 2 | 9 | -5 | -2 | -5
CC(=O)Nc1ccc(-c2csc(NC(=O)CCCc3cccs3)n2)cc1 | 19* | 7 | -1 | 3 | 2 | 1
COC(=O)CCC(=NNc1ccc(Cl)c(Cl)c1)C(=O)OC | x | -16 | x | x | x | x
CCOc1cccc(-c2c(C(=O)NN=Cc3cccs3)nnn2-c2nonc2N)c1 | x | 3 | x | x | x | x
OC(COCc1ccccc1)CN1CCCC1 (centres undefined) | 11* | 1 | 1 | 4 | 3 | 7
Cc1ccc(C(=O)Nc2nnc(CC(=O)NN=Cc3ccncc3)s2)cc1 | x | 2 | x | x | x | x
O=C1N[C@@H](Cc2ccccc2)COC(=O)[C@@H](Cc2ccc(F)cc2)C/C=C\C[C@@H]1CC(=O)N(CCO)Cc1ccccc1 | -8 | 3 | 9 | -2 | 41* | 1
Cc1cc(C=NNC(N)=S)c(O)c(C=NNC(N)=S)c1 | x | 6 | x | x | x | x
O=C(NC1CC1)c1c[nH]c2ccc(S(=O)(=O)Nc3cccc(C(F)(F)F)c3)cc2c1=O | 11* | 4 | 9 | 0 | -1 | 0
COc1c(CC=C(C)C)cc(C2CC(=O)c3c(O)cc(O)cc3O2)cc1CC=C(C)C (centres undefined) | 30* | 10 | 21 | 12 | -4 | 0
